Source: ChEMBL document CHEMBL3739264, “Synthesis and bio-evaluation of novel quinolino-stilbene derivatives as potential anticancer agents” (Bioorg Med Chem, 2015)
The source made the active and inactive calls. The rule behind the calls is not given here.

Legend:
MCF7 = test: Antiproliferative activity against human MCF7 cells after 72 hrs by SRB assay; assay type: functional, cell-based; details: MCF7, 72 h
In short: (§1)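 Cells seeded at 4,000-5,000/well for 16 h, then exposed 72 h to serial dilutions of compound in DMSO; sham DMSO as 100% and TCA-treated wells as 0%. IC50 from sigmoidal dose-response curves; two biological replicates, four technical each.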

MDA-MB-231 [1] = test: Cell cycle arrest in human MDA-MB-231 cells assessed as accumulation at S phase at 6 uM after 12 hrs by flow cytometry analysis relative to control; assay type: functional
In short: (§2)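 About 1 × 10^6 cells per plate seeded overnight, then treated with compound and harvested at set times. Cells fixed in 75% ethanol at -20°C for 12-24 h and stained 1 h with 100 µg/ml PI, 100 µg/ml RNase A and 0.3% NP-40 in PBS. DNA content measured by flow cytometry; phase fractions compared with sham-treated cells.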

MDA-MB-231 [2] = test: Cell cycle arrest in human MDA-MB-231 cells assessed as accumulation at G2/M phase at 6 uM after 72 hrs by flow cytometry analysis relative to control; assay type: functional; in short: as §2
[3] = Cell cycle arrest in human MCF10A cells assessed as accumulation at S phase at 6 uM after 24 hrs by flow cytometry analysis relative to control; assay type: functional, cell-based; details: MCF-10A; in short: as §2
[4] = Cell cycle arrest in human MCF10A cells assessed as accumulation at G2/M phase at 6 uM after 12 hrs by flow cytometry analysis relative to control; assay type: functional, cell-based; details: MCF-10A; in short: as §2
HeLa [5] = test: Induction of apoptosis in human HeLa cells assessed as membrane blebbing at 6 uM after 48 hrs by time lapse microscopy analysis; assay type: functional, cell-based
In short: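 Treated HeLa cells were followed by time-lapse microscopy, with images taken at set time points.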

[6] = Cell cycle arrest in human MCF10A cells assessed as accumulation at G2/M phase at 6 uM after 48 hrs by flow cytometry analysis relative to control; assay type: functional, cell-based; details: MCF-10A; in short: as §2
MDA-MB-231 [7] = test: Cell cycle arrest in human MDA-MB-231 cells assessed as accumulation at sub-G1 phase at 6 uM after 48 hrs by flow cytometry analysis relative to control; assay type: functional
In short: (§3)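 Cells seeded overnight at about 1 × 10^6 per plate, treated next morning, and harvested at set times. Fixed in 75% ethanol at -20°C for 12-24 h, then stained 1 h in PBS with 0.3% NP-40, 100 µg/ml RNase A and 100 µg/ml propidium iodide. Phase distribution read from DNA content by flow cytometry against sham-treated cells.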

HeLa [8] = test: Cell cycle arrest in human HeLa cells assessed as accumulation at sub-G1 phase at 6 uM after 72 hrs by flow cytometry analysis relative to control; assay type: functional; in short: as §2
HeLa [9] = test: Cell cycle arrest in human HeLa cells assessed as accumulation at G2/M phase at 6 uM after 24 hrs by flow cytometry analysis relative to control; assay type: functional; in short: as §2
HeLa [10] = test: Induction of DNA damage in human HeLa cells at 6 uM after 48 hrs by immunostaining; assay type: functional, cell-based
In short: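 γH2A.X (phospho-Ser139) immunostaining, with HeLa at 6 µM for 24 or 48 h and MDA-MB468 at 1 µM. Cells on coverslips fixed and permeabilized in ice-cold methanol at -20°C. Blocked in 1% FBS, primary antibody 1:200 overnight at 4°C, then fluorophore-conjugated secondary 1 h. DNA counterstained with DRAQ5.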

MDA-MB-231 [11] = test: Cell cycle arrest in human MDA-MB-231 cells assessed as accumulation at sub-G1 phase at 6 uM after 72 hrs by flow cytometry analysis relative to control; assay type: functional; in short: as §3
[12] = Cell cycle arrest in human MCF10A cells assessed as accumulation at G2/M phase at 6 uM after 24 hrs by flow cytometry analysis relative to control; assay type: functional, cell-based; details: MCF-10A; in short: as §2
MDA-MB-231 [13] = test: Cell cycle arrest in human MDA-MB-231 cells assessed as accumulation at G0-G1 phase at 6 uM after 72 hrs by flow cytometry analysis relative to control; assay type: functional; in short: as §2
MDA-MB-231 [14] = test: Cell cycle arrest in human MDA-MB-231 cells assessed as accumulation at G0-G1 phase at 6 uM after 24 hrs by flow cytometry analysis relative to control; assay type: functional; in short: as §2
MDA-MB-231 [15] = test: Cell cycle arrest in human MDA-MB-231 cells assessed as accumulation at G0-G1 phase at 6 uM after 12 hrs by flow cytometry analysis relative to control; assay type: functional; in short: as §2
HeLa [16] = test: Cell cycle arrest in human HeLa cells assessed as accumulation at S phase at 6 uM after 24 hrs by flow cytometry analysis relative to control; assay type: functional; in short: as §2
[17] = Antiproliferative activity against human MCF10A cells after 72 hrs by SRB assay; assay type: cell-based; details: MCF-10A
In short: as §1, with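 “0%. Fixed in 10% TCA at 4°C for 1 h, stained with 0.4% SRB for 30 min, dye solubilised in 10 mmol Tris pH 10.5, read at 540 nm.” for “0%.”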

HeLa [18] = test: Decrease of Wee-1 level in human HeLa cells at 6 uM after 48 hrs by Western blot analysis
[19] = Cell cycle arrest in human MCF10A cells assessed as accumulation at S phase at 6 uM after 72 hrs by flow cytometry analysis relative to control; assay type: functional, cell-based; details: MCF-10A; in short: as §2
[20] = Cell cycle arrest in human MCF10A cells assessed as accumulation at sub-G1 phase at 6 uM after 72 hrs by flow cytometry analysis relative to control; assay type: functional, cell-based; details: MCF-10A; in short: as §2
[21] = Cell cycle arrest in human MCF10A cells assessed as accumulation at sub-G1 phase at 6 uM after 12 hrs by flow cytometry analysis relative to control; assay type: functional, cell-based; details: MCF-10A; in short: as §2
[22] = Cell cycle arrest in human MCF10A cells assessed as accumulation at S phase at 6 uM after 48 hrs by flow cytometry analysis relative to control; assay type: functional, cell-based; details: MCF-10A; in short: as §2
HeLa [23] = test: Induction of mitosis arrest in human HeLa cells assessed as disoriented tubulin structure at 6 uM after 12 hrs using DAPI staining by immunofluorescence microscopic analysis; assay type: functional, cell-based
In short: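 HeLa cells on coverslips treated 12 h, fixed in ice-cold methanol at -20°C. Stained with anti-α-tubulin and anti-lamin A (primary 1:200 overnight at 4°C, fluorescent secondary 1 h) and DAPI for DNA. Mitotic morphology scored by fluorescence microscopy.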

HeLa [24] = test: Antiproliferative activity against human HeLa cells after 72 hrs by SRB assay; assay type: functional, cell-based
In short: as §1, with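 “0%. Fixed in 10% TCA at 4°C for 1 h, stained with 0.4% SRB for 30 min, dye solubilised in 10 mmol Tris pH 10.5, read at 540 nm.” for “0%.”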

HeLa [25] = test: Cell cycle arrest in human HeLa cells assessed as accumulation at G0-G1 phase at 6 uM after 72 hrs by flow cytometry analysis relative to control; assay type: functional; in short: as §2
MDA-MB-231 [26] = test: Cell cycle arrest in human MDA-MB-231 cells assessed as accumulation at S phase at 6 uM after 72 hrs by flow cytometry analysis relative to control; assay type: functional; in short: as §2

`FC(F)(F)c1cccc(/C=C\c2cc3ccccc3nc2Cl)c1` showed an IC50 (MCF7) of 3.53 µM, an Activity (MDA-MB-231 [1]) of 18.2% and an Activity (MDA-MB-231 [2]) of 14.4%. For the same molecule, the Activity [3] was 34.3%, the Activity [4] was 11.4% and the Activity (HeLa [5]) was “Active”. It also gave an Activity [6] of 6.2%, an Activity (MDA-MB-231 [7]) of 23.8% and an Activity (HeLa [8]) of 46%. For the same molecule, the Activity (HeLa [9]) was 56.9%, the Activity (HeLa [10]) was “inactive” and the Activity (MDA-MB-231 [11]) was 31.3%. The Activity [12] was 8.3%, the Activity (MDA-MB-231 [13]) was 34.6% and the Activity (MDA-MB-231 [14]) was 34%. It also gave an Activity (MDA-MB-231 [15]) of 22.2%, an Activity (HeLa [16]) of 8.1% and an IC50 [17] of 6.01 µM. The Activity (HeLa [18]) was “Active”, the Activity [19] was 12.1% and the Activity [20] was 12.1%. The Activity [21] was 3.4%, the Activity [22] was 17.9% and the Activity (HeLa [23]) was “Active”. For the same molecule, the IC50 (HeLa [24]) was 2.85 µM, the Activity (HeLa [25]) was 22.9% and the Activity (MDA-MB-231 [26]) was 14.2%.
